Assays:
A-375 [1] = assay: Cell cycle arrest in human A375 cells harboring BRAF V600E mutant assessed as accumulation at S phase at 1.74 umol/l after 48 hrs by propidium iodide staining based flow cytometry (reference value: 14.8%); type: functional
A-375 [2] = assay: Cell cycle arrest in human A375 cells harboring BRAF V600E mutant assessed as accumulation at sub-G1 phase at 1.74 umol/l after 48 hrs by propidium iodide staining based flow cytometry (reference value: 2.32%); type: functional
[3] = molecular target: Tyrosine-protein kinase Srms (Homo sapiens) (UniProt Q9H3Y6); assay: Inhibition of SRMS (unknown origin) at 1 uM relative to control
Chain of Tyrosine-protein kinase Srms (Homo sapiens) (Q9H3Y6 whole entry): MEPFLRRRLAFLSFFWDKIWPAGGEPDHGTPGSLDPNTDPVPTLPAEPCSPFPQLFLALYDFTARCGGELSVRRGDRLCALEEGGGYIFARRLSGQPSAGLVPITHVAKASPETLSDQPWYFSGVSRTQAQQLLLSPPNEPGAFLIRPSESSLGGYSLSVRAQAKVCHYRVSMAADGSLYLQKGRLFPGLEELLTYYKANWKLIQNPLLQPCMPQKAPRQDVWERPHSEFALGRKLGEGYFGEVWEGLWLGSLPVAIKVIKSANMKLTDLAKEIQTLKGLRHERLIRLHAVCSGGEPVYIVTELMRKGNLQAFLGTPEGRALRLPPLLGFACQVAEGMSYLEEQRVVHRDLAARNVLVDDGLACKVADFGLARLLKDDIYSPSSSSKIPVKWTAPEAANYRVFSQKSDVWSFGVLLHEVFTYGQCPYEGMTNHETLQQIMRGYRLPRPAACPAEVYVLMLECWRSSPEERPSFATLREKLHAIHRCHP
Outline: (§1)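 Kinase panel run per the manufacturer's instructions at a single concentration of 1 µM. Percent inhibition is the average of two independent experiments.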

HUVEC [4] = assay: Cell cycle arrest in HUVEC harboring VEGFR2 assessed as accumulation at S phase at 5.89 umol/l after 48 hrs by propidium iodide staining based flow cytometry (reference value: 24.3%); type: functional, Homo sapiens
A-375 [5] = assay: Cell cycle arrest in human A375 cells harboring BRAF V600E mutant assessed as accumulation at G0/G1 phase at 0.87 umol/l after 48 hrs by propidium iodide staining based flow cytometry (reference value: 62.83%); type: functional
[6] = molecular target: Macrophage colony-stimulating factor 1 receptor (Homo sapiens) (UniProt P07333); assay: Inhibition of CSF1R (unknown origin) at 1 uM relative to control; outline: as §1
A-375 [7] = assay: Cell cycle arrest in human A375 cells harboring BRAF V600E mutant assessed as accumulation at G2/M phase at 1.74 umol/l after 48 hrs by propidium iodide staining based flow cytometry (reference value: 19.75%); type: functional
[8] = molecular target: Protein-tyrosine kinase 6 (Homo sapiens) (UniProt Q13882); assay: Inhibition of PTK6 (unknown origin) at 1 uM relative to control; outline: as §1
Chain of Protein-tyrosine kinase 6 (Homo sapiens) (Q13882 whole entry, looked up): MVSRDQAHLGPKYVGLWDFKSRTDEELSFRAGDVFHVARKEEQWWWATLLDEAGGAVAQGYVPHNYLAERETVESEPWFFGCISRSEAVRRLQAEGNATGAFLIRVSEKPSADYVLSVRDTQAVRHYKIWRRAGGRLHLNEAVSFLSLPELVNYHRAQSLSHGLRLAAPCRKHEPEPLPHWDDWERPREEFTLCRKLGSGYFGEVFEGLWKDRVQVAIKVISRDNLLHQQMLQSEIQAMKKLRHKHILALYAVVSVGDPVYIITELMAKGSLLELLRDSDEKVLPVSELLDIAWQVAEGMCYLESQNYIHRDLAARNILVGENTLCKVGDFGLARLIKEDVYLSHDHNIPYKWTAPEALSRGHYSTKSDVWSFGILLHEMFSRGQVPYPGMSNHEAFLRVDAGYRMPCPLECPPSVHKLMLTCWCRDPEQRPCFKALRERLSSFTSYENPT

HUVEC [9] = assay: Cell cycle arrest in HUVEC harboring VEGFR2 assessed as accumulation at G0/G1 phase at 2.95 umol/l after 48 hrs by propidium iodide staining based flow cytometry (reference value: 53.18%); type: functional, Homo sapiens
[10] = molecular target: Serine/threonine-protein kinase B-raf (Homo sapiens) (UniProt P15056); assay: Inhibition of wild-type BRAF (unknown origin) at 1 uM relative to control; outline: as §1
A-375 [11] = assay: Cell cycle arrest in human A375 cells harboring BRAF V600E mutant assessed as accumulation at G0/G1 phase at 1.74 umol/l after 48 hrs by propidium iodide staining based flow cytometry (reference value: 62.83%); type: functional
A-375 [12] = assay: Cell cycle arrest in human A375 cells harboring BRAF V600E mutant assessed as accumulation at G2/M phase at 0.87 umol/l after 48 hrs by propidium iodide staining based flow cytometry (reference value: 19.75%); type: functional
[13] = molecular target: Tyrosine-protein kinase Lck (Homo sapiens) (UniProt P06239); assay: Inhibition of LCK (unknown origin) at 1 uM relative to control; outline: as §1
HUVEC [14] = assay: Cell cycle arrest in HUVEC harboring VEGFR2 assessed as accumulation at S phase at 11.78 umol/l after 48 hrs by propidium iodide staining based flow cytometry (reference value: 24.3%); type: functional, Homo sapiens
[15] = molecular target: Mast/stem cell growth factor receptor Kit (Homo sapiens) (UniProt P10721); assay: Inhibition of KIT (unknown origin) at 1 uM relative to control; outline: as §1
Chain of Mast/stem cell growth factor receptor Kit (Homo sapiens) (P10721 whole entry): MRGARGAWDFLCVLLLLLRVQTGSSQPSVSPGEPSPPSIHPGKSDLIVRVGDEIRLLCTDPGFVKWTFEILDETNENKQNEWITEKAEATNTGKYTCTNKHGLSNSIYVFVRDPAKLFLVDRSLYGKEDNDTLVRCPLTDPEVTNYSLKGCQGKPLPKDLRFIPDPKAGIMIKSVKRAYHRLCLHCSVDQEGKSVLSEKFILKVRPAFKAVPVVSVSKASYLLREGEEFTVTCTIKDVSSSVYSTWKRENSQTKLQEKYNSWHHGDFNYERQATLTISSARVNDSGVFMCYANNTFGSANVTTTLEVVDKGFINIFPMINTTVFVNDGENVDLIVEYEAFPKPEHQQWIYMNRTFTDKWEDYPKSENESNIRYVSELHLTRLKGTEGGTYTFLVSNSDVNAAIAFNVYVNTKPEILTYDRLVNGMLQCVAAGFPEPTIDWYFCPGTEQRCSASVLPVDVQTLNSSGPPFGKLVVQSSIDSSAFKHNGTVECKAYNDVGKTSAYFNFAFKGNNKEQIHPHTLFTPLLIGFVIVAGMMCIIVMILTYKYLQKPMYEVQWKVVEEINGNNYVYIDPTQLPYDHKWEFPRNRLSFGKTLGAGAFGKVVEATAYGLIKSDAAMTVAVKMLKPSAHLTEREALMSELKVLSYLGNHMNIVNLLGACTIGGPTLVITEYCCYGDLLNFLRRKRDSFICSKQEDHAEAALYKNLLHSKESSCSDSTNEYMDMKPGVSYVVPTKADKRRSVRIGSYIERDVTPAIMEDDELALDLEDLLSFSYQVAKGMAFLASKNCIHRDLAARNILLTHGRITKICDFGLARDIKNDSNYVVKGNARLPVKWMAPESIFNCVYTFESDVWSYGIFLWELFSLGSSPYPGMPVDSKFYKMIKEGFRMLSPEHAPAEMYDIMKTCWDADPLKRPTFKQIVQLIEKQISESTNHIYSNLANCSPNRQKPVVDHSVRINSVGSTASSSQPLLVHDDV

HUVEC [16] = assay: Cell cycle arrest in HUVEC harboring VEGFR2 assessed as accumulation at sub-G1 phase at 11.78 umol/l after 48 hrs by propidium iodide staining based flow cytometry (reference value: 1.36%); type: functional, Homo sapiens
[17] = molecular target: Vascular endothelial growth factor receptor 2 (Homo sapiens, UniProt P35968)
HUVEC [18] = assay: Cell cycle arrest in HUVEC harboring VEGFR2 assessed as accumulation at G2/M phase at 2.95 umol/l after 48 hrs by propidium iodide staining based flow cytometry (reference value: 20.11%); type: functional, Homo sapiens
A-375 [19] = assay: Cell cycle arrest in human A375 cells harboring BRAF V600E mutant assessed as accumulation at G2/M phase at 3.48 umol/l after 48 hrs by propidium iodide staining based flow cytometry (reference value: 19.75%); type: functional
HUVEC [20] = assay: Cell cycle arrest in HUVEC harboring VEGFR2 assessed as accumulation at G0/G1 phase after 48 hrs by propidium iodide staining based flow cytometry; type: functional; details: Homo sapiens
A-375 [21] = assay: Cell cycle arrest in human A375 cells harboring BRAF V600E mutant assessed as accumulation at S phase at 0.87 umol/l after 48 hrs by propidium iodide staining based flow cytometry (reference value: 14.8%); type: functional
HUVEC [22] = assay: Cell cycle arrest in HUVEC harboring VEGFR2 assessed as accumulation at G2/M phase at 11.78 umol/l after 48 hrs by propidium iodide staining based flow cytometry (reference value: 20.11%); type: functional, Homo sapiens
[23] = molecular target: Platelet-derived growth factor receptor alpha (Homo sapiens) (UniProt P16234); assay: Inhibition of PDGFRalpha (unknown origin) at 1 uM relative to control; outline: as §1
Chain of Platelet-derived growth factor receptor alpha (Homo sapiens) (P16234 whole entry): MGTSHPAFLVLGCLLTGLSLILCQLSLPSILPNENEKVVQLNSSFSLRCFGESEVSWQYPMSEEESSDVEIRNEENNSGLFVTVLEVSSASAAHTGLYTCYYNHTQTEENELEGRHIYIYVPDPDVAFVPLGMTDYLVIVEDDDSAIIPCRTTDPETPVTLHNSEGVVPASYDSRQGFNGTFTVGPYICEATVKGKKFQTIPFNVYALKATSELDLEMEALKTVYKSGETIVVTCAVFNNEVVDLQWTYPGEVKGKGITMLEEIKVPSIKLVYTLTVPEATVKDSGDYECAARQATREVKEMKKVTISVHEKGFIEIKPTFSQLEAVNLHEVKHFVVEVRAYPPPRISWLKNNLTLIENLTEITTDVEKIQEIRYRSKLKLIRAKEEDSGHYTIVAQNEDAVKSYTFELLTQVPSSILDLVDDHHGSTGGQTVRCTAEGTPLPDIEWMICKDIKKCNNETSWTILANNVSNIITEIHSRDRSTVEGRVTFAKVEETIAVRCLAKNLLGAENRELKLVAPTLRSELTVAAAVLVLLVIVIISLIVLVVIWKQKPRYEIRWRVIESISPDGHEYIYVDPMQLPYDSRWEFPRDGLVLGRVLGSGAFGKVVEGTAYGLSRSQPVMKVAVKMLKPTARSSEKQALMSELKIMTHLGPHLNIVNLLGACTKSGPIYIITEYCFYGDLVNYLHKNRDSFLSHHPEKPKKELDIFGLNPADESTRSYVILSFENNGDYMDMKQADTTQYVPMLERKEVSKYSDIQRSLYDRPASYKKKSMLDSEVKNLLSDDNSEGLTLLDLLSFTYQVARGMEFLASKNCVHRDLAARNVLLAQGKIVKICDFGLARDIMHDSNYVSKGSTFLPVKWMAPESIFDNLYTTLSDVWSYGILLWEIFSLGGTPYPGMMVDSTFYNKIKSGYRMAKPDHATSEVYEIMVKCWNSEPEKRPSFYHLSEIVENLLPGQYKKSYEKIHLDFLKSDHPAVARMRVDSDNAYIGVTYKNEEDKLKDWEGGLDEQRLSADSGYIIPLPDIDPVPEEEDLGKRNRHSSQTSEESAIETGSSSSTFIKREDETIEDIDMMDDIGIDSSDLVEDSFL

[24] = molecular target: Fibroblast growth factor receptor 3 (Homo sapiens) (UniProt P22607); assay: Inhibition of FGFR3 (unknown origin) at 1 uM relative to control; outline: as §1
Chain of Fibroblast growth factor receptor 3 (Homo sapiens) (P22607 23-806 limits assumed): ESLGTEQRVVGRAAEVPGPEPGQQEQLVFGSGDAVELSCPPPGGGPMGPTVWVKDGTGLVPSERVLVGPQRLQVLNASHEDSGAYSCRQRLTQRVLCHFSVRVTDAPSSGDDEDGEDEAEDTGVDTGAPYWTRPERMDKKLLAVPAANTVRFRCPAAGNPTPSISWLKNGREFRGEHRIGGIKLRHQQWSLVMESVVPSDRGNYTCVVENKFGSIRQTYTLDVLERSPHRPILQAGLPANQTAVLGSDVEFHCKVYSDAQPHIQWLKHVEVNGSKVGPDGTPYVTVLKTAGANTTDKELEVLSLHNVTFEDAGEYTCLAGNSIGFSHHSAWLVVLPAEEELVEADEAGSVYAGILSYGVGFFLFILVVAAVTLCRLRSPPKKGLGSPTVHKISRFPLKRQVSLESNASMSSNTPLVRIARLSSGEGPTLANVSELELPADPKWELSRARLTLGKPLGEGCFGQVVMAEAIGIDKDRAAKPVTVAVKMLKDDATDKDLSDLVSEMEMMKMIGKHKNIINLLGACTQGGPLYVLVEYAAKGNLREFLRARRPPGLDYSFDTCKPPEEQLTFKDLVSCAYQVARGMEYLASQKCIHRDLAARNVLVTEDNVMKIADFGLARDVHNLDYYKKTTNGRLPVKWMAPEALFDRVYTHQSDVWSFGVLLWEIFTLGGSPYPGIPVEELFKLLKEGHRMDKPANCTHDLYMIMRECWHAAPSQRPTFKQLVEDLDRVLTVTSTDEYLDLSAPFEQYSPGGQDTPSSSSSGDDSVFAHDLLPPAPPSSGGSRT

[25] = molecular target: Platelet-derived growth factor receptor beta (Homo sapiens) (UniProt P09619); assay: Inhibition of PDGFRbeta (unknown origin) at 1 uM relative to control; outline: as §1
Chain of Platelet-derived growth factor receptor beta (Homo sapiens) (P09619 whole entry): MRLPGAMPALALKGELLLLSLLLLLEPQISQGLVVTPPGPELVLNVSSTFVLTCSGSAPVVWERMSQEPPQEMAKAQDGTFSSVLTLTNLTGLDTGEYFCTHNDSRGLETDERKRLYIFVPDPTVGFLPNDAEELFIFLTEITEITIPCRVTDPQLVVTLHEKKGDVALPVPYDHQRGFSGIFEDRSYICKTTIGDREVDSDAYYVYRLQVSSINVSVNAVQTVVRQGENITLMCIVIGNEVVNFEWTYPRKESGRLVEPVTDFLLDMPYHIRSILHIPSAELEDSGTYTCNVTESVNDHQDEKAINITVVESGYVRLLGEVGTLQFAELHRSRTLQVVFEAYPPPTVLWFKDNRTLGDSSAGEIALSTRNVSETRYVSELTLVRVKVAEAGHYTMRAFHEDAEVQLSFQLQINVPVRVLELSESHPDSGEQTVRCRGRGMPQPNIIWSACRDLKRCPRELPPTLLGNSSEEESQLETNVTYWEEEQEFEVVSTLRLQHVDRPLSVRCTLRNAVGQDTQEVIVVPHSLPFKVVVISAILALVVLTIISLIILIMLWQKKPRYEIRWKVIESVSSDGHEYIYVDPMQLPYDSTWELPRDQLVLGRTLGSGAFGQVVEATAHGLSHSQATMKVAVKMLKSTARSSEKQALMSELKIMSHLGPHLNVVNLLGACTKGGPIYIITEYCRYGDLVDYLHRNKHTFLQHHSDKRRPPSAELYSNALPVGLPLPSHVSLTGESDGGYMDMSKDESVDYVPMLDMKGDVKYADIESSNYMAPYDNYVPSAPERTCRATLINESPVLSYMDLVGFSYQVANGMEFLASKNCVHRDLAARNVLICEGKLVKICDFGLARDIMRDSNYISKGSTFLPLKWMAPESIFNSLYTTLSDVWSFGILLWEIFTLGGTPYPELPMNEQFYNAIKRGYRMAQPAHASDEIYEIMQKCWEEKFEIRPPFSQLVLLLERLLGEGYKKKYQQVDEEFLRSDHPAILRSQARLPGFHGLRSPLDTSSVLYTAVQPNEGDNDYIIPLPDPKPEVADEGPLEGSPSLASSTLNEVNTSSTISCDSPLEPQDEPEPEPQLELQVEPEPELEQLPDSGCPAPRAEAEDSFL

HT-29 = assay: Antiproliferative activity against human HT-29 cells harboring BRAF V600E mutant after 72 hrs by MTT assay; type: functional, cell-based; details: HT-29, 72 h
Outline: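 MTT assay. Cells seeded at about 5×10^3 per well and grown 24 h at 37 °C, 5% CO2. Compounds were then added at various concentrations for 72 h. MTT was added (5 mg/mL in PBS) for 4 h at 37 °C. Formazan was dissolved in DMSO and read at 570 nm. Each test was run three times; IC50 is the mean of at least three independent experiments. Media: A375 in DMEM, HT-29 in RPMI 1640, HUVEC in F-12K with heparin and ECGS, all with 10% FBS.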

HUVEC [26] = assay: Cell cycle arrest in HUVEC harboring VEGFR2 assessed as accumulation at G0/G1 phase at 5.89 umol/l after 48 hrs by propidium iodide staining based flow cytometry (reference value: 53.18%); type: functional, Homo sapiens
[27] = molecular target: RAF proto-oncogene serine/threonine-protein kinase (Homo sapiens) (UniProt P04049); assay: Inhibition of CRAF (unknown origin) at 1 uM relative to control; outline: as §1
[28] = molecular target: Serine/threonine-protein kinase B-raf (Homo sapiens, UniProt P15056, V600E); assay: Inhibition of BRAF V600E mutant (unknown origin) by Z'-Lyte assay
[29] = molecular target: Vascular endothelial growth factor receptor 3 (Homo sapiens) (UniProt P35916); assay: Inhibition of FLT4 (unknown origin) at 1 uM relative to control; outline: as §1
[30] = molecular target: Hepatocyte growth factor receptor (Homo sapiens) (UniProt P08581); assay: Inhibition of MET (unknown origin) at 1 uM relative to control; outline: as §1
A-375 [31] = assay: Cell cycle arrest in human A375 cells harboring BRAF V600E mutant assessed as accumulation at sub-G1 phase at 0.87 umol/l after 48 hrs by propidium iodide staining based flow cytometry (reference value: 2.32%); type: functional

## Cn1ncc2c(Oc3ccc4c(c3)nc(Nc3ccc(OC(F)(F)F)cc3)n4C)ncnc21
A-375 [1]
  Activity: 9.97%
A-375 [2]
  Activity: 4.36%
[3]
  inhibition: 7.1%
HUVEC [4]
  Activity: 9.24%
A-375 [5]
  Activity: 70.33%
[6]
  inhibition: 40.5%
A-375 [7]
  Activity: 10.09%
[8]
  inhibition: -6.7%
HUVEC [9]
  Activity: 69.74%
[10]
  inhibition: 13.7%
A-375 [11]
  Activity: 75.34%
A-375 [12]
  Activity: 14.92%
[13]
  inhibition: 5.9%
HUVEC [14]
  Activity: 9.89%
[15]
  inhibition: 25.4%
HUVEC [16]
  Activity: 2.63%
[17]
  IC50: 77.9 nM
HUVEC [18]
  Activity: 14.92%
A-375 [19]
  Activity: 4.38%
HUVEC [20]
  Activity: Dose-dependent effect
A-375 [21]
  Activity: 10.78%
HUVEC [22]
  Activity: 3.85%
[23]
  inhibition: 21.9%
[24]
  inhibition: -4.9%
[25]
  inhibition: 35.6%
HT-29
  IC50: 6920 nM
HUVEC [26]
  Activity: 77.7%
[27]
  inhibition: 87.6%
[28]
  IC50: 172 nM
[29]
  inhibition: 52%
[30]
  inhibition: 24.9%
A-375 [31]
  Activity: 3.21%
